# Tests used:
# [1] = Inhibition of Escherichia coli thymidylate synthetase using dUMP as substrate preincubated for 20 mins followed by substrate addition
# Outline: (§1)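 Enzyme and inhibitor preincubated 20 min at 30 °C in assay mix with 0.11 M 2-mercaptoethanol, 3 × 10^-4 M tetrahydrofolate, 0.012 M formaldehyde and 0.021 M MgCl2. Reaction started by adding dUMP to 4 × 10^-5 M. Enzyme concentrations were 8 × 10^-9 M for L. casei, 8 × 10^-9 M for E. coli (calculated assuming the L. casei turnover number) and 4 × 10^-9 M for T2. Concentration giving 50% inhibition reported.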
# [2] = biological target: T1, Thymidylate synthase (Lactobacillus casei) (UniProt P00469); assay: Inhibition of Lactobacillus casei thymidylate synthetase using dUMP as substrate at 20 uM preincubated for 20 mins followed by substrate addition relative to control; details: Lacticaseibacillus casei
# T1 sequence (whole entry): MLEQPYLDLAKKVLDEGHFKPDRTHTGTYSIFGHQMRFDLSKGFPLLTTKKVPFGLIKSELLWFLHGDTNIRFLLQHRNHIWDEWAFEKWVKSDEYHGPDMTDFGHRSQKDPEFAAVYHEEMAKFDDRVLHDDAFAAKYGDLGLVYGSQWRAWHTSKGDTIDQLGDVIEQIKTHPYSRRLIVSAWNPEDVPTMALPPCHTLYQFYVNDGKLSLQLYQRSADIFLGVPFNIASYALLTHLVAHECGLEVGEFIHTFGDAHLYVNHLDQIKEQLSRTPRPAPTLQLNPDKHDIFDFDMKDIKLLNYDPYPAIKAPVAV
# [3] = biological target: T1, Thymidylate synthase (Lactobacillus casei); assay: Inhibition of Lactobacillus casei thymidylate synthetase using dUMP as substrate at 20 uM preincubated for 40 mins followed by substrate addition relative to control; details: Lacticaseibacillus casei
# [4] = Inhibition of coliphage T2 thymidylate synthetase using dUMP as substrate preincubated for 20 mins followed by substrate addition; set-up: species or system Enterobacteria phage T2; outline: as §1
# [5] = biological target: T1, Thymidylate synthase (Lactobacillus casei); assay: Inhibition of Lactobacillus casei thymidylate synthetase using dUMP as substrate at 20 uM preincubated for 0 mins followed by substrate addition relative to control; details: Lacticaseibacillus casei
# Thymidylate synthase = biological target: T2, Thymidylate synthase (Lactobacillus casei, UniProt P00469); assay: Inhibition of Lactobacillus casei thymidylate synthetase using dUMP as substrate preincubated for 20 mins followed by substrate addition; set-up: species or system Lacticaseibacillus casei; outline: as §1
# T2 sequence (P00469 whole entry): T1 sequence (whole entry)
# [6] = biological target: T1, Thymidylate synthase (Lactobacillus casei); assay: Inhibition of Lactobacillus casei thymidylate synthetase using dUMP as substrate at 20 uM preincubated for 5 mins followed by substrate addition relative to control; details: Lacticaseibacillus casei
# [7] = biological target: T1, Thymidylate synthase (Lactobacillus casei); assay: Inhibition of Lactobacillus casei thymidylate synthetase using dUMP as substrate at 20 uM preincubated for 10 mins followed by substrate addition relative to control; details: Lacticaseibacillus casei
# [8] = Cytotoxicity against human Hep2 cells assessed as growth inhibition; assay type: functional; details: HEp-2, read-out: ED50 (the source's name)
compound,measurement,setting,value
O=c1[nH]c(=O)n([C@H]2C[C@H](O)[C@@H](CCP(=O)(O)O)O2)cc1F,IC50,[1],0.6 µM
same,inhibition,[2],75%
same,inhibition,[3],85%
same,IC50,[4],0.06 µM
same,inhibition,[5],0%
same,IC50,Thymidylate synthase,7 µM
same,inhibition,[6],45%
same,inhibition,[7],64%
same,EC50,[8],45 µM

# From ChEMBL document CHEMBL3227928, “Phosphonate analogue of 2'-deoxy-5-fluorouridylic acid” (J Med Chem, 1979)
